# OX1R antag-1: OX1R (human) antagonism. O43613. OX1R-expressing cells, FRET antagonist read-out. inhibition, % at 6.6 µM. 330,000 tested, 1.8% active. AID 485270; in the data active = inhibition mostly above about 38%, no sharp cut-off; inactive = mostly below about 40%;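 also: 0% = agonist challenge alone and 100% = reference antagonist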
# CHO parental Ca: signal in parental CHO cells, OX1R antagonist counter-screen. 330,000 tested, 0.63% active. parental CHO-K1, ATP-induced calcium, Fluo-8 fluorescence. AID 463079. inhibition, % at 5.6 µM;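 active = inhibition above that plate's mean sample inhibition plus 3 SD, cut at about 26% in these data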;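 also: 0% = ATP-challenged DMSO wells and 100% = DMSO wells without ATP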
#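 Material: parental CHO cells / Compound: single nominal dose of 5.6 µM per compound / Signal: Fluo-8 fluorescence / Replicates: singlicate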
# TAAR1 antag: antagonists of human TAAR1; Q96RJ0; CHO RD-HGA16 TAAR1, Fluo-8 calcium fluorescence, antagonist; inhibition, % at 3 µM; 360,000 tested, 1.5% active; AID 624466;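 active = inhibition above a per-plate cutoff, the mean inhibition of test compounds on that plate plus 3 SD, cut at about 49% in these data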;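 also: 0% = DMSO plus EC80 beta-PEA response and 100% = DMSO alone without agonist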
#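 Test system: RD-HGA16 CHO cells with stable hTAAR1 and Gα16 / Probe or stimulus: EC80 β-phenethylamine stimulus / Times: seeding 17-24 h prior, 75-min 37 °C, 30-min RT dye loading / Detection: Fluo-8 calcium-sensitive fluorescence / Read-out basis: % inhibition scaled between DMSO and EC80 PEA controls / Repeats: singlicate, one well per test compound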
# OX1R antag-2: blocks the human orexin 1 receptor; O43613; CHO/OX1R cells, Fluo-8 calcium fluorescence, orexin A; inhibition, % at 5 µM; 330,000 tested, 0.43% active; AID 434989;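 active = inhibition above its plate's threshold, mean inhibition of all tested compounds on the plate plus 3 SD, cut at about 37% in these data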;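 also: 0% = orexin A challenge wells and 100% = SB-334867-A antagonist wells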
# TAAR1 ag: human TAAR1 agonism; AID 624467; 360,000 tested, 0.99% active; activation, % at 3 µM; CHO RD-HGA16 TAAR1, Fluo-8 calcium fluorescence; vehicle wells 0%, saturating PEA agonist 100%; Q96RJ0;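 active = activation above the mean activation of all test compounds in the run plus 3 SD, cut at about 38% in these data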
#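 System: CHO-derived RD-HGA16 cells with stable Gα16 and human TAAR1 / Times: 17-24 h plating, Fluo-8 75 min 37 °C, 30 min RT / Technique: calcium-sensitive Fluo-8 signal, excitation 470-495, emission 515-575 nm / Measure: % activation relative to PEA EC100 response / Benchmarks: DMSO and PEA EC100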
# GPR7 antag: human neuropeptides B/W receptor 1 antagonism; inhibition, % at 4.4 µM; 290,000 tested, 1.1% active; GPR7-expressing cells, fluorescence antagonist assay; in the data active = inhibition above about 16%, passing the limit was not always enough;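 also: cells stimulated with the agonist NPW; 0% = agonist with vehicle and 100% = vehicle without agonist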
# Target sequence (P48145 whole entry, looked up): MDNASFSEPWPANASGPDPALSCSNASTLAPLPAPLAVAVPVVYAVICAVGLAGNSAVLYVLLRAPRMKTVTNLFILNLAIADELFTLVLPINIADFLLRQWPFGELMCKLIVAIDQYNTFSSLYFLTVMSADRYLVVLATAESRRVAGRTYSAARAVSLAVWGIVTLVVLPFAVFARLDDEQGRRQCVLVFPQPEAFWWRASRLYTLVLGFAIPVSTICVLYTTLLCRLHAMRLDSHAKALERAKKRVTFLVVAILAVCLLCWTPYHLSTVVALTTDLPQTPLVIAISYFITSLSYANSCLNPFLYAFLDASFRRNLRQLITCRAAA
# * marks the source's active call; other numbers are inactive results; nt = not tested or not shown. Only some compounds are listed: those with a hit (about 4.6% of all), similar ones and a draw of the others.
SMILES,OX1R antag-1,CHO parental Ca,TAAR1 antag,OX1R antag-2,TAAR1 ag,GPR7 antag
Cc1nn(Cc2cccc(F)c2)c(C)c1NC(=O)c1ccc(COc2ccccc2Cl)cc1,14.9,6.1,101.4*,14.3,4.8,2.4
O=C(CSc1n[nH]c(-c2ccccc2)n1)c1ccc(O)c(O)c1,14.8,4.0,1.9,-19.6,11.4,20.5*
Fc1cccc(Cc2c(C3CCCCC3)nc3ccc(Cl)cn23)c1,nt,nt,-4.3,nt,2.2,nt
Cc1c(NC(=O)/C(C#N)=C/c2ccc(-c3cccc(Cl)c3)o2)c(=O)n(-c2ccccc2)n1C,74.7*,-29.7,-18.8,6.0,2.5,6.2
Cc1cccn2c(CNCCc3ccco3)c(C(=O)N3CCOCC3)nc12,nt,nt,17.7,nt,43.4*,-2.9
Cc1ccc([C@@H]2CC=C(C(=O)O)[C@H](c3ccc(Br)cc3)N2S(=O)(=O)c2ccc(C)cc2)cc1,39.4*,-12.4,15.0,2.5,3.7,nt
O=C(N[C@H](C(=O)N1CCC[C@H]1C(=O)NCCc1ccccc1Cl)c1ccccc1)c1ccc(Cl)cc1Cl,nt,nt,35.6,nt,29.5,nt
CC(=O)N1CC(C)Sc2ccc(S(=O)(=O)NCCc3ccccc3)cc21 (stereo unspecified),26.4,-6.4,32.9,-23.0,43.6*,-0.8
CC1CCc2nc(/C(C#N)=C/c3cccnc3)sc2C1 (stereo unspecified),25.4,-20.3,-8.5,-18.5,1.6,-9.3
NS(=O)(=O)c1ccc(CCNC(=O)c2ccc(C#CC3(O)CCCCC3)cc2)cc1,18.9,10.7,68.2*,2.7,22.9,-0.1
O=C1c2ccccc2S(=O)(=O)c2cc(N3CCN(C(=O)c4ccccc4)CC3)ccc21,11.8,-10.9,20.2,-16.6,11.1,nt
Cc1ccc(C)c(N2CCN(C(=O)c3ccc(CS(=O)Cc4cccc(Cl)c4)o3)CC2)c1 (stereo unspecified),8.1,-0.7,41.4,-27.5,4.3,-13.0
CCCNC(=O)c1cc2c(c(-c3cccc(-c4cc5ccccc5o4)c3)n1)[C@H](CCO)N(C(=O)NC(C)C)C2,nt,nt,50.1*,nt,5.0,nt
CC(C)COP(=O)(OCC(C)C)C(Nc1ccccc1)c1ccc(F)cc1 (stereo unspecified),17.0,-50.5,31.6,-22.4,2.7,18.3*
c1ccc(CNc2nc(-c3ccccc3)nc3ccccc23)cc1,28.8,-11.4,0.8,-28.9,0.1,-22.4
CCCCNC(=O)c1nc(-c2ccncc2)oc1-c1ccccc1,nt,nt,9.9,nt,2.9,nt
c1ccc2c(c1)OCC(CNc1ncnc3sccc13)O2 (stereo unspecified),52.0,67.8*,29.9,23.9,7.9,17.0
CC(=O)Nc1cccc(C(=O)/C=C/c2ccc(/C=C/C(=O)c3cccc(NC(C)=O)c3)cc2)c1,16.8,-24.0,29.2,-37.8,7.7,-6.4
O=C(CSCC(=O)N1CCN(c2ccccc2)CC1)Nc1nc(-c2ccc(Cl)s2)cs1,30.2,15.4,18.4,-5.4,2.7,-10.5
COC(=O)CC1(C(=O)OC)Oc2ccc(Br)cc2C(=O)N1c1ccc(Br)cc1Cl (stereo unspecified),20.0,-9.8,16.6,-16.4,5.1,0.3
O=C(NNC(=S)NC(=O)c1ccccc1[N+](=O)[O-])c1ccc(Cl)cc1Cl,20.4,0.7,-11.1,-4.3,5.9,-3.0
COc1ccc(C)cc1NC(=O)C1CCCN(S(=O)(=O)c2cccs2)C1 (stereo unspecified),36.7*,-21.1,-9.3,-12.6,-0.2,-7.8
COc1cccc(/C=N/NC(=O)Cn2nc(C)c([N+](=O)[O-])c2C)c1O,18.0,-6.1,-16.7,-24.8,0.9,1.6
CC(NC(=O)COC(=O)c1cc([N+](=O)[O-])ccc1N1CCOCC1)c1ccc(F)cc1 (stereo unspecified),39.5*,-16.0,9.8,-15.4,2.0,nt
Brc1ccc(-c2nc3ccc(Br)cn3c2Cc2ccccc2)cc1,nt,nt,-7.1,nt,1.2,nt
SMILES,OX1R antag-1,CHO parental Ca,TAAR1 antag,OX1R antag-2,TAAR1 ag,GPR7 antag
CCCCCCCCCC(=O)NNC(=O)c1c(O)c2ccccc2n(CC)c1=O,13.9,-19.6,4.5,-20.1,5.2,-4.5
CCc1c(C)nc(N2CCN(Cc3ccc4c(c3)OCO4)CC2)[nH]c1=O,4.1,-3.0,0.3,-2.2,3.2,1.1
O=C(NCc1cccc(CNC(=O)c2ccco2)c1)c1ccco1,7.5,-21.3,0.3,-15.9,12.8,-11.4
COc1ccccc1C(=O)NC(=S)Nc1cccnc1Cl,47.5*,-22.5,7.2,-9.2,-3.6,-13.6
CC(NC(=O)COC(=O)c1cc([N+](=O)[O-])ccc1N1CCOCC1)c1ccccc1 (stereo unspecified),50.8*,-22.9,-3.3,-30.8,4.4,-13.0
CCOC(=O)c1c(NC(=O)CN2CCN(C(=O)c3ccco3)CC2)sc2c1CCCC2,15.4,60.0*,8.7,70.4*,7.7,0.5
